Measurements gathered from unrelated publications.
Compare with care: the assays were run in different laboratories.
Target: Serine/threonine-protein kinase WNK3 (WNK3, Homo sapiens, UniProt Q9BYP7)

| Structure (SMILES) | test | conditions | measurement | result |
| --- | --- | --- | --- | --- |
| Cc1cc(NC(=O)c2cccc3cc(-c4cccc5[nH]nc(N)c45)ccc23)ccc1F | enzyme activity, inhibitor | 0.1 µM | activity vs control | 93% |
| FC(F)(F)c1ccc2c(c1)nc(-c1cccnc1)n2C1CC1 | cell-free assay, competition with immobilised ligand | 1 µM | remaining binding | 100% |
| CC(C)(C)c1nc2c(s1)c1nc(N)ncc1c1ccc(NS(=O)(=O)c3c(F)cccc3F)c(F)c12 | enzyme activity, inhibitor, radiometric | 1 µM | remaining activity | 91% |
| CCN(CC)c1ccc(C2=NNC(=O)CC2C)cc1[N+](=O)[O-] (centres unmarked) | enzyme activity, inhibitor | 10 µM | remaining activity | 105% |
| CNC(=O)c1cc(Oc2ccc(NC(=O)Nc3ccc(Cl)c(C(F)(F)F)c3)cc2)ccn1 | enzyme activity, inhibitor | 10 µM | inhibition | -4% |
| CC(C)(O)[C@H]1CC[C@H](Nc2ccc3ncc(-c4cccc(C(F)(F)F)c4)n3n2)CC1 | enzyme activity, inhibitor | 1 µM | remaining activity | 90.7% |
| CCCS(=O)(=O)Nc1ccc(F)c(C(=O)c2c[nH]c3ncc(-c4ccc(Cl)cc4)cc23)c1F | enzyme activity, inhibitor | 1 µM | inhibition | < 10% |
| CCC(=N\O)/C(C)=C/c1ccc(F)cc1 | cell-free assay, competition with immobilised ligand | 1 µM | remaining binding | 75% |
| Cc1ccc(Nc2nccc(N(C)c3ccc4c(C)n(C)nc4c3)n2)cc1S(N)(=O)=O | enzyme activity, inhibitor | 10 µM | inhibition | 33% |
| CC(C)(O)c1cncc(-c2nc3ccc(F)cc3n2C2CC2)c1 | cell-free assay, competition with immobilised ligand | 1 µM | remaining binding | 100% |
| Cc1sc(C(=O)NC2COC2)cc1-n1cc(NC(=O)Nc2c(F)cccc2Cl)cn1 | enzyme activity, inhibitor | 10 µM | remaining activity | 102% |
| CNCc1ccccc1-c1csc([C@@H](C)Nc2nc(C)nc3cc(OC)c(OC)cc23)c1 | cell-free assay, competition with immobilised ligand | 1 µM | remaining binding | 100% |
| Nc1ncnc2occ(-c3ccc(NC(=O)Nc4cc(C(F)(F)F)ccc4F)cc3)c12 | cell-free assay, inhibitor | 20 µM | remaining signal | 58% |
| CCN(CC)CCNC(=O)c1c(C)[nH]c(/C=C2\C(=O)Nc3ccc(F)cc32)c1C | enzyme activity, inhibitor | 10 µM | inhibition | 7% |
| Cc1cnc(NC2CCOCC2)nc1-n1cnc(C(=O)NC(CN)c2cc(F)cc(Cl)c2)c1 (centres unmarked) | enzyme activity, inhibitor, radiometric | 1 µM | remaining activity | 103% |
| N#CCCc1ccc2c(c1)-c1[nH]c3ccc([N+](=O)[O-])cc3c1CC(=O)N2 | cell-free assay | 0.5 µM | remaining signal | 96.5% |
| CCCOc1ccc([C@H]2[C@H](C(=O)O)[C@@H](c3ccc4c(c3)OCO4)CN2CC(=O)Nc2c(CC)cccc2CC)cc1 | cell-free assay, competition with immobilised ligand | 1 µM | remaining binding | 90% |
